Results as given in ChEMBL document CHEMBL1156630, “Investigations on the 4-quinolone-3-carboxylic acid motif. 2. Synthesis and structure-activity relationship of potent and selective cannabinoid-2 receptor agonists endowed with analgesic activity in vivo” (J Med Chem, 2008).
pKi: −log10 of the molar value. Active and inactive are the calls of the source. No cut-off for these calls is given here.

Tests used:
Homo sapiens = species on record: Homo sapiens; assay: Selectivity for human CB2 receptor over human CB1 receptor
Outline: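 Ratio Ki(CB1)/Ki(CB2) from radioligand displacement on HEK-cell membranes expressing human CB1 or CB2. Ki derived from IC50 via Cheng-Prusoff. Final DMSO below 0.1%.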

Cannabinoid receptor 1 = Cannabinoid receptor 1 (Homo sapiens, UniProt P21554); assay: biochemical; format: cell-based, HEK293
Cannabinoid receptor 2 = Cannabinoid receptor 2 (Homo sapiens, UniProt P34972); assay: Displacement of [3H]CP-55940 from human CB2 receptor expressed in HEK293 cells; format: cell-based
Mus musculus [1] = assay: Analgesic activity in mouse assessed as inhibition of formalin-induced nociceptive response at 3 mg/kg, ip in presence of AM630; format: functional, organism-based; parameters: dose 3 mg/kg
Outline: (§1)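 Mice, 8-10 per group, randomly assigned; 1.25% formalin into dorsal hind paw. Drug given ip in 10% DMSO/0.9% NaCl 15 min before formalin; AM630 3 mg/kg ip given 5 min before compound. Licking, lifting, flinching, shaking and favoring timed in 5-min bins over 60 min; second phase 15-60 min. Two-way ANOVA with Bonferroni.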

Mus musculus [2] = assay: Analgesic activity in mouse assessed as inhibition of formalin-induced nociceptive response at 3 mg/kg, ip; format: functional, organism-based; parameters: dose 3 mg/kg; outline: as §1

Sequence of Cannabinoid receptor 1 (P21554 whole entry): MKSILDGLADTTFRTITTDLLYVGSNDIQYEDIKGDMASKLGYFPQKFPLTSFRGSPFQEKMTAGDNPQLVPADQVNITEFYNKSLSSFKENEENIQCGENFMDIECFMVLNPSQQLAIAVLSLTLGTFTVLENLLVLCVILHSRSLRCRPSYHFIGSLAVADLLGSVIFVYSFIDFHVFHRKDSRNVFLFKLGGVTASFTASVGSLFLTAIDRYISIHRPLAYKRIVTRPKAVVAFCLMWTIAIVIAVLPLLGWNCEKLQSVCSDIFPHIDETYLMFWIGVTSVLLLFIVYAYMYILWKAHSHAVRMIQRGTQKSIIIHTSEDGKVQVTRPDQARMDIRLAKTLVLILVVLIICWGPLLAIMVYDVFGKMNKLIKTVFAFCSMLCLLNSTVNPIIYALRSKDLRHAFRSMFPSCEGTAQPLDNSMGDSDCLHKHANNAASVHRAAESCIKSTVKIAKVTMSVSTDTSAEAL
Sequence of Cannabinoid receptor 2 (P34972 whole entry): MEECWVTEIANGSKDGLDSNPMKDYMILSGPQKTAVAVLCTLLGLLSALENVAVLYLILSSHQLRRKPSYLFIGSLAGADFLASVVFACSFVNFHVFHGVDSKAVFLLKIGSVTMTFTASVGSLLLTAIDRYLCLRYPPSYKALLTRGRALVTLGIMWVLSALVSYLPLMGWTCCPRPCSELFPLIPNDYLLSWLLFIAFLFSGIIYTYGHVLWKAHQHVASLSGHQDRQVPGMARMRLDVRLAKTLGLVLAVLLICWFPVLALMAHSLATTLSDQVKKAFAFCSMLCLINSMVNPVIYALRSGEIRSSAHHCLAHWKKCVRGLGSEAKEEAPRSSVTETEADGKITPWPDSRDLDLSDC

| Structure (SMILES) | Ratio Ki (Homo sapiens) | pKi (Cannabinoid receptor 1) | pKi (Cannabinoid receptor 2) | Activity (Mus musculus [1]) | Activity (Mus musculus [2]) |
| --- | --- | --- | --- | --- | --- |
| CCCCCn1cc(C(=O)N[C@H](C)c2ccccc2)c(=O)c2ccc(OCC)cc21 | 1.2 | 7.53 | 7.62 |  |  |
| CCCCCn1cc(C(=O)NC23CC4CC(CC(C4)C2)C3)c(=O)c2cc(Oc3ccc(F)c(Cl)c3)ccc21 | 46 | 6.13 | 7.79 |  |  |
| CCCCCn1cc(C(=O)NC23CC4CC(CC(C4)C2)C3)c(=O)c2cc(C(F)(F)F)ccc21 | 217 | 5.60 | 7.94 |  |  |
| CCCCCn1cc(C(=O)NC23CC4CC(CC(C4)C2)C3)c(=O)c2ccc(F)cc21 | 38.1 | 7.52 | 9.10 |  |  |
| CCCCCn1cc(C(=O)NC23CC4CC(CC(C4)C2)C3)c(=O)c2ccc(S(=O)(=O)c3ccccc3)cc21 |  | 8.21 | 9.05 |  |  |
| CCCCCn1cc(C(=O)NC23CC4CC(CC(C4)C2)C3)c(=O)c2c(OC)ccc(OC)c21 | 39.9 | 5.68 | 7.28 |  |  |
| CCCCCn1cc(C(=O)N[C@H](C)c2ccccc2)c(=O)c2ccc(F)cc21 | 1.3 | 7.84 | 7.97 |  |  |
| C=CCCn1cc(C(=O)NC23CC4CC(CC(C4)C2)C3)c(=O)c2cc(Br)ccc21 | 113 | 5.57 | 7.62 |  |  |
| CCCCCn1cc(C(=O)NC23CC4CC(CC(C4)C2)C3)c(=O)c2ccc(Sc3ccccc3)cc21 | 3.3 | 8.28 | 8.80 |  |  |
| C=CCCCn1cc(C(=O)NC23CC4CC(CC(C4)C2)C3)c(=O)c2cc(Br)ccc21 | 74.4 | 6.16 | 8.03 |  |  |
| CCCCCn1cc(C(=O)NC23CC4CC(CC(C4)C2)C3)c(=O)c2cc(C(C)C)ccc21 |  |  |  | inactive | Active |
| CCCCCn1cc(C(=O)NC23CC4CC(CC(C4)C2)C3)c(=O)c2cc(F)c(-n3cccc3)cc21 | 38.8 | 6.85 | 8.44 |  |  |
| CCCCCn1cc(C(=O)NC23CC4CC(CC(C4)C2)C3)c(=O)c2ccc([S+]([O-])c3ccccc3)cc21 (stereo unspecified) | 8 | 7.55 | 8.46 |  |  |
| CCCCCn1cc(C(=O)NC23CC4CC(CC(C4)C2)C3)c(=O)c2cc(Sc3ccccc3)ccc21 | 189 | 6.19 | 8.47 |  |  |
| CCCCCn1cc(C(=O)N[C@H](C)c2ccccc2)c(=O)c2ccc(N3CCCC3)cc21 | 9.4 | 6.80 | 7.77 |  |  |
| C=CCn1cc(C(=O)NC23CC4CC(CC(C4)C2)C3)c(=O)c2c(OC)ccc(OC)c21 | > 1090 | < 5.00 | 8.04 |  |  |
| CCCCCn1cc(C(=O)NC23CC4CC(CC(C4)C2)C3)c(=O)c2ccc(Cl)c(C)c21 | > 393 | < 5.00 | 7.59 |  |  |
| CCCCCn1cc(C(=O)NC23CC4CC(CC(C4)C2)C3)c(=O)c2cc(/C=C/c3ccc(OC)cc3)ccc21 | 47 | 5.58 | 7.25 |  |  |
| CCCCCn1cc(C(=O)NC23CC4CC(CC(C4)C2)C3)c(=O)c2cc(Br)ccc21 | 69.4 | 6.00 | 7.84 |  |  |
| CCCCCn1cc(C(=O)NC23CC4CC(CC(C4)C2)C3)c(=O)c2cc(-c3ccccc3)ccc21 | > 2670 | < 5.00 | 8.42 |  |  |
| CCCCCn1cc(C(=O)NC23CC4CC(CC(C4)C2)C3)c(=O)c2ccccc21 | 9 | 7.38 | 8.33 |  |  |
